Measurements gathered from unrelated publications.
Each line is one published result; the experiments were not run side by side.
Target: Activated CDC42 kinase 1 (TNK2, Homo sapiens, UniProt Q07912)

| Compound | effect on | action | method | tested at | measurement | value |
| --- | --- | --- | --- | --- | --- | --- |
| O=C1Nc2ccc(Cl)cc2C1=Cc1cc(Cl)c(O)c(Cl)c1 | cell-free assay |  |  | 0.5 µM | remaining signal | 32.4% |
| CCCOc1ccc([C@H]2[C@H](C(=O)O)[C@@H](c3ccc4c(c3)OCO4)CN2CC(=O)Nc2c(CC)cccc2CC)cc1 | cell-free assay |  | competition with immobilised ligand | 1 µM | remaining binding | 100% |
| COc1cccc2c(NCc3ccccc3)nc(-n3c(N)nc4ccccc43)nc12 | target engagement in cells | inhibitor | chemoproteomics | 20 mM | inhibition | 18.9% |
| CC(C)(C)c1nc(-c2cccc(NS(=O)(=O)c3c(F)cccc3F)c2F)c(-c2ccnc(N)n2)s1 | enzyme activity | inhibitor | radiometric | 1 µM | remaining activity | 29% |
| c1ccc(CNc2nc(N3CCOc4ccccc43)nc3c2CCCC3)cc1 | target engagement in cells | inhibitor | chemoproteomics | 20 mM | inhibition | -11.3% |
| O=C(Nc1cnn(-c2csc(C(=O)NC3COC3)c2)c1)Nc1ccccc1Cl | enzyme activity | inhibitor |  | 5 µM | remaining activity | 85.6% |
| N#CC1(c2ccccn2)CCN(Cc2cc(C(=O)N3CCCC3)c(=O)n3ccccc23)CC1 | cell-free assay |  | competition with immobilised ligand | 1 µM | remaining binding | 85% |
| Cc1ccc(C(=O)NCc2ccsc2)cc1C#Cc1cn(C(C)C)c2ncnc(N)c12 | enzyme activity | inhibitor |  | 1 µM | activity vs control | 19% |
| O=C(O)c1cc(-c2ccc(C3CCNCC3)cc2)c2ccc(-c3ccc(C(F)(F)F)cc3)cc2c1 | cell-free assay |  | competition with immobilised ligand | 1 µM | remaining binding | 100% |
| CCCOc1ccc(OC)c(F)c1C(=O)c1ccc(C(=O)N[C@@H]2CNC[C@H]2NC(=O)c2ccc3[nH]ncc3c2)cc1 | enzyme activity | inhibitor |  | 10 µM | remaining activity | 92% |
| CN(C)C(=O)Cn1cc(-c2nc(C3(c4ccc(-c5cnc(N)nc5)cc4)CC3)no2)cn1 | cell-free assay |  | competition with immobilised ligand | 1 µM | remaining binding | 96% |
| CS(=O)(=O)CCNCc1ccc(-c2ccc3ncnc(Nc4ccc(OCc5cccc(F)c5)c(Cl)c4)c3c2)o1 | cell-free assay |  |  | 0.5 µM | remaining signal | 97.5% |
| Cc1cc(NC(=O)c2cccc3cc(-c4cccc5[nH]nc(N)c45)ccc23)ccc1F | enzyme activity | inhibitor |  | 0.1 µM | activity vs control | 107% |
| COc1cc2nccc(Oc3ccc(NC(=O)c4c5n(n(-c6ccc(F)cc6)c4=O)CCCC5)cc3)c2cc1OC | enzyme activity | inhibitor |  | 0.1 µM | inhibition | 6% |
| O=C(Nc1cnn(-c2csc(C(=O)NC3COC3)c2)c1)Nc1c(F)cccc1Cl | enzyme activity | inhibitor |  | 5 µM | remaining activity | 94.6% |
| CC(C)(O)[C@H]1CC[C@H](Nc2ccc3ncc(-c4cccc(C(F)(F)F)c4)n3n2)CC1 | enzyme activity | inhibitor |  | 1 µM | remaining activity | 5.31% |
| CC(=O)N1CCC(c2ccc(C(=O)NC(=N)N)cc2C(F)(F)F)CC1 | cell-free assay |  | competition with immobilised ligand | 1 µM | remaining binding | 100% |
| CCN(CC)c1ccc(C2=NNC(=O)CC2C)cc1[N+](=O)[O-] (stereo not drawn) | enzyme activity | inhibitor |  | 10 µM | remaining activity | 94% |
